Results taken from ChEMBL document CHEMBL1158389, “Highly twisted adamantyl arotinoids: synthesis, antiproliferative effects and RXR transactivation profiles” (Eur J Med Chem, 2009).
Values belong to the compound of their own block, whether it stands above or below them. Calls of active or inactive are those of the source. The calls are words filed in the database; no cut-off is given here.

How the values were obtained:
[1] = molecular target: T1, Retinoic acid receptor gamma (Homo sapiens) (UniProt P13631); assay: Displacement of [3H]9cRA from RARgamma
T1 sequence (whole entry): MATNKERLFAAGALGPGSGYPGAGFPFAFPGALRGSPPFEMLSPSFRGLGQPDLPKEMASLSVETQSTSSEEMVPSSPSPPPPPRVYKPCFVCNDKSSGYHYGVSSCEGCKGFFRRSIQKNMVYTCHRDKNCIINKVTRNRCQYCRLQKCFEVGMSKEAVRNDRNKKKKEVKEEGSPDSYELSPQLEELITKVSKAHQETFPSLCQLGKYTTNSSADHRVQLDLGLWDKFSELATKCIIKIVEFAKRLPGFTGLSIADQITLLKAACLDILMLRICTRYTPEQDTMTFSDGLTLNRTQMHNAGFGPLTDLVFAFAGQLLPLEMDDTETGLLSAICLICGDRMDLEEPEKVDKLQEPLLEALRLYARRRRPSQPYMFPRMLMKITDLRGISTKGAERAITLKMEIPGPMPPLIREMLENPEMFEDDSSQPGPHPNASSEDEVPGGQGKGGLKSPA

[2] = tested on: T47D; assay: Antiproliferative activity against human T47D cells at 4 uM after 48 hrs by MTT assay; format: functional
Outline: (§1)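 Epithelial cancer lines came from ATCC and were seeded the day before in complete medium: PC-3, SkOV3 and A549 at 3,000/well; MiaPaCa-2 and BxPC-3 at 4,000; T-47D and MDA-MB-468 at 5,000. Medium was switched to 0.5% FBS just before exposure to 4 μM. Read-out was MTT (4 h, 37 °C), SDS/HCl solubilisation, A595 minus cell-free blank. Growth inhibition was taken versus DMSO (≤0.1% v/v) controls, ≥2 experiments in triplicate.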

[3] = tested on: SK-OV-3; assay: Antiproliferative activity against human SKOV3 cells at 4 uM after 48 hrs by MTT assay; format: functional; outline: as §1
[4] = molecular target: T2, Retinoic acid receptor RXR-alpha (Homo sapiens) (UniProt P19793); assay: Displacement of [3H]9cRA from RXRalpha
T2 sequence (whole entry): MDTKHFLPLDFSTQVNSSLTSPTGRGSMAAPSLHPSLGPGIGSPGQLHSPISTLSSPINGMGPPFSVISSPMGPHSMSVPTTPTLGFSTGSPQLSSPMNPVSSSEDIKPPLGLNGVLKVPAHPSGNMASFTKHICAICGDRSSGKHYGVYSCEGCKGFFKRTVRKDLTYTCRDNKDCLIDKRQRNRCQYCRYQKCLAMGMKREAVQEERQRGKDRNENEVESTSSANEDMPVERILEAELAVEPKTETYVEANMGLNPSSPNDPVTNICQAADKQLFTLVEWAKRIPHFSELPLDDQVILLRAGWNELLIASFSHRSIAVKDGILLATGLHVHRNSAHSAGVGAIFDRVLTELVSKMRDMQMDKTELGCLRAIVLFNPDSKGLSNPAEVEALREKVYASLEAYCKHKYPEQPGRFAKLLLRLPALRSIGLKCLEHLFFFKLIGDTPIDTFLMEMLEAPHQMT

[5] = tested on: Jurkat; assay: Induction of apoptosis in human Jurkat T cells assessed as induction of DEVDase activity at 1 uM after 4 hrs by fluorescence assay; format: functional, cell-based
Outline: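 Jurkat cells (40,000/well, 10^6 cells/mL, RPMI with 0.5% FBS) were treated for 4 h; controls got 0.1% DMSO. Lysis was in CE buffer (PIPES pH 7, NP-40, cytochalasin B, protease inhibitors) for 30 min at 4 °C. Lysates were mixed with 2x caspase buffer (HEPES pH 7.4, CHAPS, sucrose) holding 100 μM Ac-DEVD-AFC and incubated at 37 °C for 30 min. AFC was read every 2 min, ex 390/em 510 nm.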

[6] = tested on: MDA-MB-468; assay: Antiproliferative activity against human MDA-MB-468 cells at 4 uM after 48 hrs by MTT assay; format: functional; outline: as §1
[7] = molecular target: T3, Retinoic acid receptor beta (Homo sapiens) (UniProt P10826); assay: Displacement of [3H]9cRA from RARbeta
T3 sequence (whole entry): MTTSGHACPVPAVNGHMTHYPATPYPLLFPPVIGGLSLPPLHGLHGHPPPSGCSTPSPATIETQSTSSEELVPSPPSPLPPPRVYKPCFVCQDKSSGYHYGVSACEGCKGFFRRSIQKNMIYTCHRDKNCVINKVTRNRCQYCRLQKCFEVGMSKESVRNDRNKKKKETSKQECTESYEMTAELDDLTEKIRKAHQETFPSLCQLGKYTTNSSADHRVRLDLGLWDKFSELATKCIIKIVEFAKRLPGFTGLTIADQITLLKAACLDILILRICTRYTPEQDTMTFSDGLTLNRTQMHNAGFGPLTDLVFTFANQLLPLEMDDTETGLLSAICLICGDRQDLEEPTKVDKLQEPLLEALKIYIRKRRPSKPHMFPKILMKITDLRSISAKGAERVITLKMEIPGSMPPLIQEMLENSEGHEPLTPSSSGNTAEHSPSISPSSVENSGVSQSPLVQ

[8] = molecular target: T4, Retinoic acid receptor alpha (Homo sapiens) (UniProt P10276); assay: Displacement of [3H]9cRA from RARalpha
T4 sequence (whole entry): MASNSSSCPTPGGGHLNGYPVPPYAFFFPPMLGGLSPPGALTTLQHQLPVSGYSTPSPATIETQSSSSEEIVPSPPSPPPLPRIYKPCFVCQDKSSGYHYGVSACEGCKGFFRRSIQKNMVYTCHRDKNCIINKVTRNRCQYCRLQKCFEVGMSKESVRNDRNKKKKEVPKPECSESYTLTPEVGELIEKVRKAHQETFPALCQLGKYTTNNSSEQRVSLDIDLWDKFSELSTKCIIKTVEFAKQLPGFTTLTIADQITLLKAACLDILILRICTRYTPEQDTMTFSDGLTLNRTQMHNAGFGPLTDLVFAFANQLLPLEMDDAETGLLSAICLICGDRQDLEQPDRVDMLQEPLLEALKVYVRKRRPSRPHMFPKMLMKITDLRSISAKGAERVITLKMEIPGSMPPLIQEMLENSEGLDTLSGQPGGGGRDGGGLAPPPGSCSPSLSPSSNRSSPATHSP

[9] = tested on: A549; assay: Antiproliferative activity against human A549 cells at 4 uM after 72 hrs by MTT assay; format: functional; outline: as §1
[10] = tested on: MIA PaCa-2; assay: Antiproliferative activity against human MIAPaCa2 cells at 4 uM after 48 hrs by MTT assay; format: functional; outline: as §1
[11] = tested on: PC-3; assay: Antiproliferative activity against human PC3 cells at 4 uM after 48 hrs by MTT assay; format: functional; outline: as §1
[12] = tested on: BXPC-3; assay: Antiproliferative activity against human BxPC3 cells at 4 uM after 48 hrs by MTT assay; format: functional; outline: as §1
[13] = molecular target: T1, Retinoic acid receptor gamma (Homo sapiens); assay: Inhibition of transactivation activity of Gal4-LBD fused human RARgamma (178 to 454) transfected in atRA-stimulated african green monkey CV1 cells after 20 hrs by Dual-light chemiluminescent assay; details: CV-1
[14] = molecular target: T3, Retinoic acid receptor beta (Homo sapiens); assay: Inhibition of transactivation activity of Gal4-LBD fused human RARbeta (169 to 448) transfected in atRA-stimulated african green monkey CV1 cells after 6 hrs by Dual-light chemiluminescent assay; format: cell-based; details: CV-1
Outline: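 Gal4 DBD (1–147) was fused to hRARα (156–462) or hRARβ (169–448) LBD. CV-1 cells (20,000/well) were co-transfected with 10 ng Gal4-LBD, 100 ng UAS-luciferase and 25 ng β-gal vector. After 16 h the medium was replaced with medium containing 5% charcoal-treated FBS. Cells got atRA plus test compound at 10-, 40- or 200-fold excess (0.2, 0.8, 4 μM) for 6 h. Luciferase and β-galactosidase were read by chemiluminescence.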

[15] = molecular target: T5, Retinoic acid receptor RXR-alpha (Mus musculus) (UniProt P28700); assay: Inhibition of Gal4-LBD fused mouse RXRalpha transactivation in african green monkey CV1 cells at 1 uM after 6 hrs by Dual-light chemiluminescent assay; format: cell-based; details: CV-1
T5 sequence (whole entry): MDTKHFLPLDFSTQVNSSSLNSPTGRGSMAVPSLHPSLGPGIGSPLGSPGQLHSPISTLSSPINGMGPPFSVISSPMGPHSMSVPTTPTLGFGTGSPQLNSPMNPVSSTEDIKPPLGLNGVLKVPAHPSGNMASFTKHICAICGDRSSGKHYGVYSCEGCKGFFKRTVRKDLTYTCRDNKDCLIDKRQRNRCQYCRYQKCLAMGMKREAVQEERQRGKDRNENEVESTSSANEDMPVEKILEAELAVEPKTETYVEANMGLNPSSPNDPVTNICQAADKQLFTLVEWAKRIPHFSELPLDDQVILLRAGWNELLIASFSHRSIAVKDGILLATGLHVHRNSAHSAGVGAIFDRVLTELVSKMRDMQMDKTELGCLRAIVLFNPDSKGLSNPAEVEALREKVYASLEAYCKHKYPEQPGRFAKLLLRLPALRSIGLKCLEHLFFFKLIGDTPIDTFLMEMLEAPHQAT
Outline: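 CV-1 cells (20,000/well) co-transfected with 10 ng Gal4 DBD (residues 1–147)–mRXRα LBD (residues 218–467) vector, 100 ng UAS-luciferase reporter and 25 ng β-galactosidase vector (pCH110). After 16 h, switched to medium with 5% charcoal-treated FBS and treated for 6 h. Cells washed, lysed, and luciferase and β-galactosidase activities read by chemiluminescence.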

Activity [1]: 83% | Activity [4]: 16% | Activity [7]: 17% | Activity [8]: 31%
SMILES: O=C(O)/C=C/c1ccc(-c2ccc(O)c(C34CC5CC(CC(C5)C3)C4)c2)c(Cl)c1
Activity [2]: Active | Activity [3]: Active | Activity [5]: Active | Activity [6]: Active | Activity [9]: Active | Activity [10]: Active | Activity [11]: Active | Activity [12]: Active

Activity [13]: Active | Activity [14]: Active
SMILES: CC1(C)CC=C(C#Cc2ccccc2)c2cc(/C=C/c3ccc(C(=O)O)cc3)ccc21

SMILES: CCCCCOc1cc2c(cc1-c1cc(/C=C/C(=O)O)ccc1O)C(C)(C)CCC2(C)C
Activity [15]: Active
